# In PMC3445775 (Hepatology (Baltimore, Md.), 2012):
# “Also recorded” adds a separate entry of the source.
# Key:
# [1] = test system: hepatic triglyceride accumulation; experiment: Chronic bile acid injection during high-fat diet; format: in vivo, mouse; conditions: 3.2 mg/kg s.c. daily
# Outline: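 Individually housed mice on a high-fat diet (60% calories from fat) received daily s.c. injections of test compound, 3.2 mg/kg in 20 μl DMSO, above the right hip for 47 days. Controls received DMSO vehicle. Mice were fasted 4 h and euthanised with CO2, and injection sites were checked for precipitate. Liver lysates were assayed for protein (BCA) and TAG.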
# human FATP5 = target: T1, human FATP5 (Homo sapiens, UniProt Q9Y2P5); format: cell-based
# T1 sequence (Q9Y2P5 1-690): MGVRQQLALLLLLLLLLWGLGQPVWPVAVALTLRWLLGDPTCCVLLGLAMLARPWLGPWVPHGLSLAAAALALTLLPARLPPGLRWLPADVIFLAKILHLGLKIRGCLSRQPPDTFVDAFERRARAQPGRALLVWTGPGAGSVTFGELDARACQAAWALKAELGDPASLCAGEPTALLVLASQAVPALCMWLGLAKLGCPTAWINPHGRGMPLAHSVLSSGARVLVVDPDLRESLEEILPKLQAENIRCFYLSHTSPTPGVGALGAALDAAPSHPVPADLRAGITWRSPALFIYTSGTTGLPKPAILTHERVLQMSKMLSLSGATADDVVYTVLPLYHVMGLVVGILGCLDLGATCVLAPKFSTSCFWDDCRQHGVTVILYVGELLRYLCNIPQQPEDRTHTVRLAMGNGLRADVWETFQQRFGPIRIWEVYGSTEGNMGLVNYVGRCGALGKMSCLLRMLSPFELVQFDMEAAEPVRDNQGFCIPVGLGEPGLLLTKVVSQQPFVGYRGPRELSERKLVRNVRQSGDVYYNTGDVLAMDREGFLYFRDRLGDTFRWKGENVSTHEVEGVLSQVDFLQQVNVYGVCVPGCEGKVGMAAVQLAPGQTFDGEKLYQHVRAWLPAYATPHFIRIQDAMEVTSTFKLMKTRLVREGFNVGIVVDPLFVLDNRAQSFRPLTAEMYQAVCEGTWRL
# Outline: (§1)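 HEK-293 cells stably expressing human FATP4, FATP2 or FATP5 were maintained in DMEM/10% FBS with 1 mg/ml G418. Cells were plated at 30,000–50,000/well overnight to 50–70% confluency. They were preincubated 30 min (5% CO2) with test compound, diluted from DMSO stock into HBSS with 20 mM HEPES, 4.5 g/L glucose and 0.1% fatty-acid-free BSA. Compound in quencher mix containing 2 μM C1-BODIPY-C12 was then added. Fluorescence (ex 488/em 515 nm, bottom read) was recorded every 2 min for 2 h, and uptake velocities were derived by linear regression.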
# FATP5 and FATP2 = experiment: Inhibition reversibility assay; format: cell-based, human; conditions: 30 min treatment followed by brief washes with PBS
# [2] = test system: Mouse primary hepatocytes; experiment: Uptake assay of radiolabeled compounds, primary hepatocytes; format: cell-based; conditions: 5 μM DCA
# TGR5 = conditions: ref [33], [34]; cited from earlier work
# hsFATP4 = hsFATP4 (Homo sapiens, UniProt Q6P1M0); experiment: Quencher-based LCFA uptake assay, FATP4 expressing 293 cells; format: cell-based; conditions: result in words
# Outline: as §1
# [3] = test system: primary mouse hepatocytes from C57Bl/6 animals; experiment: Quencher based LCFA uptake assay, wild-type mouse primary hepatocytes; format: cell-based
# [4] = test system: primary mouse hepatocytes; experiment: XTT viability of primary mouse hepatocytes; format: cell-based; conditions: 48 hour treatment
# 293 cells = experiment: XTT toxicity assay, stable 293 cell lines; format: cell-based, human; conditions: 48 hours
# Outline: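 Stable 293 cells in DMEM/FBS were incubated overnight in 5% CO2. The indicated test compound or DMSO control was added, and after a further 48 h viability was measured with an XTT kit per the manufacturer's instructions.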
# [5] = test system: primary hepatocytes from FATP5-null animals; experiment: Quencher based LCFA uptake assay, FATP5-null mouse primary hepatocytes; format: cell-based; conditions: FATP5 KO
# Outline: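 Primary hepatocytes from FATP5-null mice were isolated by portal-vein perfusion and collagenase digestion. Viability was checked by trypan blue, and cells were plated on collagen (150,000 cells/well) in DMEM/FBS with insulin-transferrin-selenium overnight. Test compound from DMSO stock in HBSS (20 mM HEPES, 4.5 g/L glucose, 0.1% fatty-acid-free BSA) was applied for 30 min. It was replaced by the same compound in quencher mix with 2 μM C1-BODIPY-C12. Bottom-read fluorescence (ex 488/em 515 nm) was taken every 2 min for 2 h, and velocities were obtained by linear regression.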
# hepatic LCFA uptake = experiment: Non-radioactive in vivo hepatic LCFA uptake assay; set-up: species or system mouse
# [6] = test system: acute liver LCFA absorption; experiment: 1 week DCA/high-fat food feeding pilot; format: in vivo, mouse
# hepatic TAG content = experiment: 7 week bile acid supplemented high-fat diet feeding; format: in vivo, mouse
# [7] = test system: intestinal fatty acid absorption; experiment: Non-radioactive intestinal in vivo LCFA absorption assay; set-up: species or system mouse; conditions: gavage of olive oil/BODIPY-FFA with 0.05% DCA
# Outline: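 Mice were gavaged with 200 μl of olive oil/20 μM BODIPY-FFA containing 0% or 0.05% bile acid. Blood was drawn at 0, 30, 60, 120 and 240 min after gavage, and serum fluorescence at 515 nm was read on a plate reader.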
# human FATP2 = human FATP2 (Homo sapiens, UniProt O14975); format: cell-based
# Outline: as §1
# [8] = test system: primary human hepatocytes; experiment: FACS-based LCFA uptake assay, primary human hepatocytes; format: cell-based; conditions: 10 or 100 μM, viable cells
# Outline: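 Suspended primary human hepatocytes were pretreated with test compound at 10 or 100 μM in DMEM (37°C, 5% CO2, 30 min). C1-BODIPY-C12 bound to 0.1% BSA was then added to a final 2 μM for 30 min at 37°C. Uptake was stopped on ice, and cells were centrifuged at 4°C and resuspended in cold PBS. Propidium iodide was added, and mean BODIPY fluorescence of 5000 viable PI-negative cells was taken from histogram plots.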
# [9] = oral administration of UDCA; ref [41]; cited from earlier work
# NASH = conditions: cited from earlier work
# [10] = 0.5mg/g in high fat food, 7 weeks
# Chain of hsFATP4 (Q6P1M0 whole entry): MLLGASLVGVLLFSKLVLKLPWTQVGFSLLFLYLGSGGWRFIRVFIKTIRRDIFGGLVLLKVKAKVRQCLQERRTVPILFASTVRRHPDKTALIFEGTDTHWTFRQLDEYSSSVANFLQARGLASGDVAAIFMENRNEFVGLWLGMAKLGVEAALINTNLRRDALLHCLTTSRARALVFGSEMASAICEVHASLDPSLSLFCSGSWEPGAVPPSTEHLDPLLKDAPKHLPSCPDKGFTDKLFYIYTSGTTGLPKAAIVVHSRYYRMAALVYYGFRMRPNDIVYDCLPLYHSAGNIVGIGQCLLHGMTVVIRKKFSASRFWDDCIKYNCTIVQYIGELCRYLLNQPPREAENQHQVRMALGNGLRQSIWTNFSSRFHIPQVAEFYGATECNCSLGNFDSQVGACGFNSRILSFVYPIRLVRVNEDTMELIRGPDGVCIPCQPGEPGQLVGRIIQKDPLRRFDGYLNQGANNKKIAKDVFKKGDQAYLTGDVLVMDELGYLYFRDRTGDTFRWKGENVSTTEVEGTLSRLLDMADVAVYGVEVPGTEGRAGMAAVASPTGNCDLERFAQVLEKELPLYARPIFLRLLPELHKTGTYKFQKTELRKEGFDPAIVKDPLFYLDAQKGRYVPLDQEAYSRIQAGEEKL
compound,measurement,setting,value
"C[C@H](CCC(=O)O)[C@H]1CC[C@H]2[C@@H]3CC[C@@H]4C[C@H](O)CC[C@]4(C)[C@H]3C[C@H](O)[C@]12C [DCA, deoxycholic acid]",body weight,[1]; 47 days,nor did it affect food consumption or body weight
same,food consumption,[1]; 47 days,nor did it affect food consumption or body weight
same,respiration,[1]; 47 days,neither triggered an increase in respiration
same,reduction in the triglyceride content of the liver,"[1]; 47 days, WT",68%
same,triglyceride content of the liver,"[1]; 47 days, WT, vehicle 6.6",2.1 mg TAG/g protein
same,liver TAG in FATP5-null animals,[1]; FATP5-null,did not cause a further reduction in liver TAG
same,IC50,human FATP5,0.19 µM
same,Reversible Inhibition,FATP5 and FATP2,reversible and Yes
same,uptake of 2-deoxy-D-[3H]glucose/glucose mix,[2],without affecting uptake
same,uptake of radiolabeled fatty acids,[2]; 20 μM fatty acid,inhibit the uptake of a wide range of fatty acids
same,TGR5 activation,TGR5,activate TGR5 equally
same,inhibition of FATP4 LCFA uptake,hsFATP4,"neither DCA, UDCA, nor LCA inhibited; also recorded: No inhibition"
same,inhibition of LCFA uptake by primary mouse hepatocytes,[3],inhibited hepatocyte LCFA uptake significantly
same,cytotoxicity to primary mouse hepatocytes (XTT),[4],not associated with toxicity
same,toxicity (XTT assay),293 cells,did not display any cytotoxicity
same,inhibition of LCFA uptake by FATP5-null primary hepatocytes,[5],abolished
same,effect on in vivo hepatic LCFA uptake in FATP5 KO,"hepatic LCFA uptake; FATP5 KO mice, 6.4mg/kg",abolished
same,effect on in vivo hepatic LCFA uptake,"hepatic LCFA uptake; WT mice, acute injection",inhibitory effect was observed
same,acute reduction of hepatic LCFA uptake,"hepatic LCFA uptake; in vivo, DCA injections",31%
same,acute liver LCFA absorption,[6]; DCA 0 to 0.2% in high-fat food,dose dependent reduction
same,circulating liver enzymes (serum AST),[6]; DCA 0 to 0.2% in high-fat food,without causing a detectable increase
same,circulating lipids in the form of TAG and cholesterol,[6]; dietary DCA 0.03%-0.4%,unchanged
same,body weight,hepatic TAG content; [10],Neither DCA nor LCA feeding resulted in changes
same,caloric output over a 36h period,hepatic TAG content; [10],Neither DCA nor LCA feeding resulted in changes
same,food intake,hepatic TAG content; [10],Neither DCA nor LCA feeding resulted in changes
same,respiratory rate,hepatic TAG content; [10],Neither DCA nor LCA feeding resulted in changes
same,lipid droplets in BODIPY-stained liver sections,hepatic TAG content; 0.05% DCA in high-fat diet,markedly reduced lipid droplets
same,"hepatotoxicity or fibrosis (ALT/AST assays, liver morphology)","hepatic TAG content; 0.05% DCA in high-fat diet, 49 days",did not lead to hepatotoxicity or fibrosis
same,reduction in hepatic TAG content,"hepatic TAG content; 0.05% in high-fat diet, 7 weeks",approximately 50%
same,intestinal fatty acid absorption (labeled fatty acid in the circulation),[7],not suppressed; also recorded: no significant effect
same,IC50,human FATP2,5 µM
"C[C@H](CCC(=O)O)[C@H]1CC[C@H]2[C@@H]3[C@@H](O)C[C@@H]4C[C@H](O)CC[C@]4(C)[C@H]3CC[C@]12C [UDCA, ursodeoxycholic acid, reference compound]",IC50,human FATP5,5 µM
same,inhibition of LCFA uptake by primary human hepatocytes,[8],inhibited LCFA uptake
same,Reversible Inhibition,FATP5 and FATP2,Yes
same,inhibition of FATP4 LCFA uptake,hsFATP4,"neither DCA, UDCA, nor LCA inhibited; also recorded: No inhibition"
same,inhibition of LCFA uptake by primary mouse hepatocytes,[3],inhibited LCFA uptake
same,cytotoxicity to primary mouse hepatocytes (XTT),[4],without any detectable cytotoxic effects
same,inhibition of LCFA uptake by FATP5-null primary hepatocytes,[5],failed to inhibited LCFA uptake
same,circulating UDCA levels,[9],over 17 μM
same,effect on hepatosteatosis and NASH versus placebo,"NASH; 13–15 mg/kg/day over 2 years, 166 patients, ref [43]",did not produce an effective result as compared to placebo
same,overall histology,"NASH; 23–28 mg/kg/day for 18 months, 185 NASH patients, ref [44]",failed to improve the overall histology
